ChEMBL document CHEMBL4190301, “Isolation, Structure Elucidition, and Immunosuppressive Activity of Diterpenoids from Ligularia fischeri” (J Nat Prod, 2017)
Active and inactive are the calls of the source. The rule behind the calls is not given here.

Experiments:
HMy2.C1R [1] = test: Immunosuppressive activity in human HMy2.C1R cells assessed as cell growth inhibition at 2.5 to 40 uM after 48 hrs by SRB assay; assay type: functional, cell-based
Procedure, shortened: (§1)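 Human B lymphoblast HMy2.CIR cells were seeded in 96-well plates in medium with 5% FBS. After 24 h, a plate was TCA-fixed as time zero (T0). Cells were then exposed to DMSO or compound at 2.5–40 μM for 48 h, fixed with 10% TCA and stained with 0.4% SRB in 1% HOAc. Bound dye was solubilized in 10 mM Trizma base and read at 540 nm. Percentage growth was calculated from T0, control and treated absorbances; mean ± SD, n = 3.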

HMy2.C1R [2] = test: Immunosuppressive activity in human HMy2.C1R cells assessed as cell growth inhibition after 48 hrs by SRB assay
HMy2.C1R [3] = test: Immunosuppressive activity in human HMy2.C1R cells assessed as cell growth at 40 uM after 48 hrs by SRB assay relative to control; assay type: functional; procedure, shortened: as §1
HMy2.C1R [4] = test: Immunosuppressive activity in human HMy2.C1R cells assessed as cell growth at 20 uM after 48 hrs by SRB assay relative to control; assay type: functional; procedure, shortened: as §1
HMy2.C1R [5] = test: Immunosuppressive activity in human HMy2.C1R cells assessed as cell growth at 10 uM after 48 hrs by SRB assay relative to control; assay type: functional; procedure, shortened: as §1
HMy2.C1R [6] = test: Immunosuppressive activity in human HMy2.C1R cells assessed as cell growth at 5 uM after 48 hrs by SRB assay relative to control; assay type: functional; procedure, shortened: as §1
HMy2.C1R [7] = test: Immunosuppressive activity in human HMy2.C1R cells assessed as cell growth at 2.5 uM after 48 hrs by SRB assay relative to control; assay type: functional; procedure, shortened: as §1
HMy2.C1R [8] = test: […] in human HMy2.C1R cells at 2.5 to 40 uM after 48 hrs by SRB assay; assay type: functional, cell-based; procedure, shortened: as §1

COc1cc(/C=C/C(=O)OC[C@@]2(O)C[C@@]34CC[C@@H]5C(C)(C)CCC[C@@]5(C(=O)O)[C@@H]3CC[C@@H]2C4)ccc1O
inhibition (HMy2.C1R [1]): inactive

C[C@]12CCC[C@@]3(COC1=O)[C@@H]1[C@@H]4C[C@@H]5C[C@@]1(CC[C@@H]32)C[C@]5(C)O4
inhibition (HMy2.C1R [1]): inactive

CC1(C)CCC[C@]2(C=O)[C@@H]1CC[C@@]13C[C@@H](CC[C@H]12)[C@@](O)(CO)C3
IC50 (HMy2.C1R [2]): 13.3 µM
Ratio (HMy2.C1R [3]): 0.301
Ratio (HMy2.C1R [4]): 0.455
Ratio (HMy2.C1R [5]): 0.525
Ratio (HMy2.C1R [6]): 0.685
Ratio (HMy2.C1R [7]): 0.791

C[C@@]12CC[C@@H](O)[C@@](C)(C(=O)O)[C@H]1CC[C@@]13C[C@@H](CC[C@H]12)[C@@](O)(CO)C3
inhibition (HMy2.C1R [1]): inactive

CC1(C)CCC[C@]2(C(=O)O)[C@@H]1CC[C@@]13C[C@@H](CC[C@H]12)[C@@](O)(CO)C3
inhibition (HMy2.C1R [1]): inactive

C=C1[C@H](O)CC[C@@H]2[C@@]3(C)CC[C@](C)(O)C[C@@H]3CC[C@@]12C
Activity (HMy2.C1R [8]): Dose-dependent effect

CC1(C)CCC[C@]2(C)[C@@H]1CC[C@@]13C[C@@H](CC[C@H]12)[C@](C)(O)C3
inhibition (HMy2.C1R [1]): inactive

C[C@]12CCC[C@]3(COC1=O)[C@@H]2C[C@H](O)[C@@]12C[C@@H](CC[C@]13O)[C@](C)(O)C2
inhibition (HMy2.C1R [1]): inactive

CC1(C)CCC[C@]2(C(=O)O)[C@@H]1CC[C@@]13C[C@@H](CC[C@H]12)[C@](C)(O)C3
inhibition (HMy2.C1R [1]): inactive

C=C[C@](C)(O)CC[C@@H]1C(=C)CC[C@@H]2C(C)(C)C[C@@H](O)C[C@@]12C
IC50 (HMy2.C1R [2]): 31.4 µM
Ratio (HMy2.C1R [3]): 0.39
Ratio (HMy2.C1R [4]): 0.648
Ratio (HMy2.C1R [5]): 0.761
Ratio (HMy2.C1R [6]): 0.812
Ratio (HMy2.C1R [7]): 0.934

CC1(C)CCC[C@]2(C=O)[C@@H]1CC[C@@]13C[C@@H](CC[C@H]12)[C@](C)(O)C3
inhibition (HMy2.C1R [1]): inactive

C[C@]12CCC[C@]3(COC1=O)[C@@H]2CC[C@@]12C[C@@H](CC[C@]13O)[C@](C)(O)C2
Activity (HMy2.C1R [8]): Dose-dependent effect

C[C@]12CCC[C@@]3(COC1=O)[C@@H]1CC[C@@H]4C[C@@]1(CC[C@@H]32)C[C@@]4(C)O
IC50 (HMy2.C1R [2]): 56.3 µM
Ratio (HMy2.C1R [3]): 0.6
Ratio (HMy2.C1R [4]): 0.683
Ratio (HMy2.C1R [5]): 0.762
Ratio (HMy2.C1R [6]): 0.809
Ratio (HMy2.C1R [7]): 0.849
